A selection: hits, their analogues and other compounds. The true share with any hit is near 1.4%.
Cardiac RTF inh – cardiac RTF calcium sensitivity inhibitors, primary screen, biochemical, IANBD-TnC fluorescence, EC70 calcium; Troponin I, cardiac muscle (Homo sapiens) + Troponin T, cardiac muscle (Homo sapiens) + …; IANBD-labeled cardiac RTF, Ca2+ fluorescence; inhibition, % at 7.15 µM; hit rate 0.12% among 340,000; AID 493244, 2011;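 active means inhibition above the mean inhibition of all tested compounds plus 3 SD, cut at about 17% in these data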;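 further: assay run at fixed EC70 calcium of 1.6 mM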
CRFBP-R2 agonist – agonists of CRF-BP/CRF-R2 complex, primary screen, cell-based, HEK293, calcium dye fluorescence, uHTS; CRF-binding protein / CRF receptor 2 complex (human); calcium dye fluorescence (FLIPR); percent of saturating CRF peptide response; activation, % at 13.2 µM; hit rate 0.46% among 350,000; AID 588473, 2011;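 active means activation of at least 50%, plus an integration ratio under a set limit after plate pattern correction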;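 further: plate controls were neutral control wells without compound for no effect and CRF at EC100 for full effect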
Tn6 DDE FP – inhibitors of Tn6 peptide binding to fibrin DD(E), primary screen, biochemical, fluorescence polarization, human fibrin, Tn6 probe. Fibrinogen beta chain (Homo sapiens), P02675. Fibrin DD(E) TRITC-Tn6 fluorescence polarization displacement. inhibition, % at 8.3 µM. hit rate 0.21% among 370,000;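 active means inhibition above a per-campaign cutoff: mean of compounds within control limits plus 3 SD, cut at about 15% in these data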;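 further: 0% = median of all compound wells on the plate and 100% = blocking peptide control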
Target sequence (P02675 whole entry, looked up): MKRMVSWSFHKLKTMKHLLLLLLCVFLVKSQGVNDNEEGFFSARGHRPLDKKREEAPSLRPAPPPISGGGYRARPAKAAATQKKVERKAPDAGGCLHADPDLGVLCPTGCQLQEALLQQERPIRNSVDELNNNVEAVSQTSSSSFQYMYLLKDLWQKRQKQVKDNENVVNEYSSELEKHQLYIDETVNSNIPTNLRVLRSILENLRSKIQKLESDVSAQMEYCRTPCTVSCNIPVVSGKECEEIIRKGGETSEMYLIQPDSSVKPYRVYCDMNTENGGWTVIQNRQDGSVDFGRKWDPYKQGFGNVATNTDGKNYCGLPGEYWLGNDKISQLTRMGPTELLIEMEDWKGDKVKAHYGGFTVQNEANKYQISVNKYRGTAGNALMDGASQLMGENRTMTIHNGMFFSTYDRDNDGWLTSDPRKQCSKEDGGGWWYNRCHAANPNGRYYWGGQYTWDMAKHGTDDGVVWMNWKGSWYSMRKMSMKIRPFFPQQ
cardiac RTF act – cardiac RTF calcium sensitivity activators, primary screen, biochemical, IANBD-TnC fluorescence, EC20 calcium; hit rate 0.24% among 340,000; IANBD-labeled TnC RTF fluorescence at EC20 calcium; 0% EC20 calcium, 100% full calcium; activation, % at 7.2 µM; Troponin I, cardiac muscle (Homo sapiens) + Troponin T, cardiac muscle (Homo sapiens) + …;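 active means activation above the mean over all tested compounds plus 3 SD, cut at about 30% in these data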;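 further: rise in fluorescence read as greater calcium sensitivity of cardiac thin filaments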
Tn7 DDE FP – inhibitors of Tn7 peptide binding to fibrin DD(E), primary screen, biochemical, fluorescence polarization, human fibrin, Tn7 probe | Fibrinogen beta chain (Homo sapiens), P02675 | inhibition, % at 8.3 µM | hit rate 0.13% among 370,000 | AID 720508, 2013 | FP displacement of FITC-Tn7 peptide from fibrin DD(E); 0% = median of compound wells per plate;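 active means inhibition above the mean of compounds falling within the control limits plus 3 SD of them, cut at about 14% in these data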;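 further: 0% = plate median of compound wells and 100% = 10 µM Aha-Tn7 peptide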
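Assay system: Human fibrin DD(E) protein | Medium: Tris buffer with calcium and detergent, pH 7.8 | Reagent: 0.1 µM fluorescent Tn7 | Compound dosing: Single point at 8.3 µM | Times: 10 min preincubation, 3 h with tracer, room temperature | Detection: Fluorescence polarization of the labelled Tn7 tracer | Controls: Aha-Tn7 high control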
CRFBP-R2 block – antagonists of CRF-BP/CRF-R2 complex, primary screen, cell-based, HEK293, calcium dye fluorescence, uHTS. CRF-induced calcium fluorescence. inhibition, % at 11.8 µM. hit rate 0.59% among 350,000. AID 588475, 2011;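 active means inhibition of the ligand-induced calcium signal above about 50% at the single tested concentration, limit read from the data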
RTF inh confirm – cardiac RTF calcium sensitivity inhibitors, confirmation, biochemical, fluorescence readout | hit rate 8% among 360 | shares compounds with Cardiac RTF inh | inhibition, % at 7.15 µM | reconstituted cardiac thin filaments; in the data active means inhibition above about 18%
Numbers without * were called inactive; i = inactive; · = no result given; + = active, no number.

SMILES	Cardiac RTF inh	CRFBP-R2 agonist	Tn6 DDE FP	cardiac RTF act	Tn7 DDE FP	CRFBP-R2 block	RTF inh confirm
CN1CCCC(CN2c3ccccc3Sc3ccccc32)C1 (stereo not given)	24.1*	-1.9	4.8	-5.2	-2.4	-31.4	-2.4
CC(=O)c1sc(Nc2ccc(Oc3ccccc3)cc2)nc1C	·	·	-8.9	·	-7.2	·	·
CCN(CC)C(=O)Cn1nc(Cc2ccncc2)c2ccccc2c1=O	·	·	-0.9	·	2.6	·	·
N#Cc1c(F)cccc1N1CCN(Cc2ccc3c(c2)OCO3)CC1	17.9*	-0.3	-0.7	-5.0	4.9	-3.0	-1.5
COc1ccc(CNC(=O)CCCCCNc2nc(=S)[nH]c3ccccc23)cc1	18.2*	-1.9	3.6	3.4	-0.1	-4.5	-5.5
CN(C)S(=O)(=O)c1cccc(C(=O)NC2CCCc3ccccc32)c1 (stereo not given)	2.1	-1.4	-7.3	0.6	-0.3	-9.0	·
O=C(O)c1ccc(-n2cccc2/C=C2/NC(=O)N(c3ccccc3)C2=O)cc1	17.2*	0.2	-1.6	-7.2	-1.2	6.8	6.6
Cc1ccc(NS(=O)(=O)c2ccc(Cl)c(C(=O)O)c2)cc1S(=O)(=O)N1CCOCC1	19.2*	0.6	-1.5	1.8	-12.5	-0.1	-3.1
O=C(O)c1[nH]c2ccccc2c1C(c1cc(Cl)cc([N+](=O)[O-])c1O)c1c(C(=O)O)[nH]c2ccccc12	21.6*	-2.1	-8.6	-23.0	2.2	-10.4	7.4
COc1cc(CNC2CCCC2)cc(OC)c1	17.7*	0.3	-12.2	-2.1	1.5	1.9	-1.9
COc1ccc(C2CC3CN(C4CCCCC4)C(=O)C3N2C)cc1 (stereo not given)	·	·	2.0	·	-0.6	·	·
O=C(O)c1cc(O)c2c(c1)[C@H]([C@H]1c3cc(C(=O)O)cc(O)c3C(=O)c3c(O[C@@H]4O[C@H](CO)[C@@H](O)[C@H](O)[C@H]4O)cccc31)c1cccc(OC3O[C@H](CO)[C@@H](O)[C@H](O)[C@H]3O)c1C2=O (stereo not given in full)	53.4*	-1.8	-37.7	-62.9	4.5	-11.5	101.8*
COc1cc(/C=N/NC(=O)c2c(C)nnn2-c2nonc2N)ccc1O	17.5*	-2.4	2.4	-1.7	5.2	6.7	4.8
CN(NC(=O)COc1ccccc1)C1=NS(=O)(=O)c2ccccc21	29.9*	-1.4	-1.9	2.5	-1.8	21.7	-3.5
Cc1nc(-c2ccccc2)sc1-c1n[nH]c(=S)n1C	-8.9	-2.9	2.4	-2.3	4.8	4.9	·
CN1Cc2nnn(Cc3ccccc3)c2-c2cc(N3CCCC3)ccc2S1(=O)=O	·	·	-0.5	·	-6.8	·	·
Cc1ccc(NC(=O)Cn2nnc3ccccc3c2=O)cc1C	18.3*	-1.2	-4.7	-0.6	-3.9	0.9	-6.3
COc1ccccc1Cc1c(-c2ccc(Cl)cc2)nc2ccc(Br)cn12	·	·	1.0	·	0.2	·	·
O=C1/C(=C/C=C/c2ccco2)SC(=S)N1NS(=O)(=O)c1ccccc1	71.1*	6.3	-2.3	-40.1	2.8	8.9	3.3
CCCN1CCN(C(=O)c2ccc(Sc3ccc(C)cc3)c(NC(C)=O)c2)CC1	-9.5	-4.6	0.7	-3.2	9.7	22.2	·
CC1(C)C(/C=C/C=C/C=C/C=C2\N(CCCCS(=O)(=O)O)c3ccc4ccccc4c3C2(C)C)=[N+](CCCCS(=O)(=O)[O-])c2ccc3ccccc3c21	20.0*	2.2	·	-11.2	·	68.6*	-45.7
CN(Cc1cn(-c2ccccc2)nc1-c1ccc(F)cc1)C(=O)CCC(=O)O	17.2*	0.2	-3.1	-6.1	7.6	-10.2	-6.5
Nc1c(C(=O)NC2CC2)sc2nc3c(c(-c4ccco4)c12)CC/C3=C/c1ccco1	30.8*	4.0	·	-16.9	·	4.3	98.2*
O=C1/C(=C/c2cccs2)SC(=S)N1NS(=O)(=O)c1ccccc1	5.6	0.9	3.1	-5.6	-6.4	27.0	·
CN1CCC[C@@H]1CCNC(=O)c1cccc2c1C(=O)c1ccc(N3CCCC3)cc1S2(=O)=O	-27.6	13.8	-4.2	18.2	-1.0	-7.8	·
SMILES	Cardiac RTF inh	CRFBP-R2 agonist	Tn6 DDE FP	cardiac RTF act	Tn7 DDE FP	CRFBP-R2 block	RTF inh confirm
O=S1(=O)c2c(cccc2N2CCC[C@H]2CO)O[C@@H]2CCN1C2	·	·	-1.9	·	3.1	·	·
COCc1nnc(NC(=O)c2ccc(S(=O)(=O)N(CC(C)C)CC(C)C)cc2)o1	188.8*	-6.8	-0.9	-0.1	-1.3	0.3	-0.6
Cc1ccc(CNC(=O)c2ccc(S(=O)(=O)N3CCCCCC3)cc2)cc1	·	-1.5	-6.4	·	-0.6	-2.6	·
O=C(O)c1cc(O)c2c(c1)[C@@H]([C@H]1c3cc(C(=O)O)cc(O)c3C(=O)c3c(O[C@@H]4O[C@H](CO)[C@@H](O)[C@H](O)[C@H]4O)cccc31)c1cccc(OC3O[C@H](CO)[C@@H](O)[C@H](O)[C@H]3O)c1C2=O (stereo not given in full)	59.3*	-2.0	-4.7	-39.3	7.1	2.7	112.1*
COC(=O)c1cc2c(n1S(=O)(=O)c1ccc(C)cc1)C(=O)C(=O)c1[nH]cc(C(=O)OCc3ccccc3)c1-2	3.8	2.2	·	-5.4	·	5.2	·
O=c1cc2oc3cc(O)c(O)cc3c(-c3ccccc3[N+](=O)[O-])c-2cc1O	29.4*	0.0	-3.3	-38.4	2.9	11.7	55.8*
O=C1CCC(CNc2ccccc2)N1c1ccccc1 (stereo not given)	·	·	-1.1	·	-7.5	·	·
O=C1C=C(N2CCOCC2)c2ccccc2C1=O	1.3	-2.5	5.2	1.5	5.2	-9.7	·
O=C(O)c1cc(N2N=C(C(F)(F)F)/C(=C/C=C/c3ccco3)C2=O)ccc1Cl	111.4*	4.8	5.5	-61.8	9.0	3.9	56.5*
Cc1cc2cc(CNC(=O)c3ccc(Br)o3)ccc2n1C	-8.0	-1.8	14.6	3.3	-1.5	-17.0	·
CCOC(=O)c1c(N)sc2c(OC)c(Br)ccc12	20.8*	-0.4	-8.4	-7.8	2.6	-14.4	-5.8
Cc1cccc(S(=O)(=O)NC(=O)C2(C)CCN2C(=O)Cc2cc(F)ccc2F)c1 (stereo not given)	·	·	5.9	·	-0.2	·	·
COc1cccc(-c2cc(C(=O)NC3CCCC3)c3ccccc3n2)c1	·	-5.9	-0.3	·	4.4	5.4	·
O=C(Nc1ccnn1C1CCN(Cc2cccnc2)CC1)c1ccccc1Cl	17.5*	-1.0	-4.4	-6.8	-11.1	-4.5	-0.8
Cc1cnc(NC2=NCCC2)s1	45.5*	4.0	2.5	-8.6	-6.5	-3.0	-3.4

Screening results as filed in PubChem BioAssay.
